Data reported in ChEMBL document CHEMBL1138571, “Design, synthesis and evaluation of tetrahydropyran based COX-1/-2 inhibitors” (Eur J Med Chem, 2009).

How the values were obtained:
[1] = biological target: T1, Prostaglandin G/H synthase 1 (Ovis aries, UniProt P05979); assay: Inhibition of ovine COX1
T1 sequence (P05979 whole entry): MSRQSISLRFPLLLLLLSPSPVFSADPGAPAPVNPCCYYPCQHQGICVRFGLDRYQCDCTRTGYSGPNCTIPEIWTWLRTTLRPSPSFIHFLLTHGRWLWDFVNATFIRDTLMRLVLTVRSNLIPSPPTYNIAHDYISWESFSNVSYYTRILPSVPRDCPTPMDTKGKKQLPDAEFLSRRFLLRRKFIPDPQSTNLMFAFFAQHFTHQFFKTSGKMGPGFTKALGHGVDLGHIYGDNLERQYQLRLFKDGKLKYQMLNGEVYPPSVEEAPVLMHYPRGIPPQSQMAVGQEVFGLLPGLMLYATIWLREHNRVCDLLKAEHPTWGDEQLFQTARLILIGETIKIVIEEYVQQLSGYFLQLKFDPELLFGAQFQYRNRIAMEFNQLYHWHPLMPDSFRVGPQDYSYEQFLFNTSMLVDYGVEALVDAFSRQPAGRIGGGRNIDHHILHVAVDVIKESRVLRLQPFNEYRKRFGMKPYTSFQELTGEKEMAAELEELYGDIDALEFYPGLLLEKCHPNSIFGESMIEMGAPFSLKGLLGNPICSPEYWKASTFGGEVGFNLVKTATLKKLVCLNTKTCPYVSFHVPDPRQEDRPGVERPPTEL

[2] = biological target: T2, Prostaglandin G/H synthase 2 (Ovis aries, UniProt P79208); assay: Inhibition of ovine COX2
T2 sequence (P79208 whole entry): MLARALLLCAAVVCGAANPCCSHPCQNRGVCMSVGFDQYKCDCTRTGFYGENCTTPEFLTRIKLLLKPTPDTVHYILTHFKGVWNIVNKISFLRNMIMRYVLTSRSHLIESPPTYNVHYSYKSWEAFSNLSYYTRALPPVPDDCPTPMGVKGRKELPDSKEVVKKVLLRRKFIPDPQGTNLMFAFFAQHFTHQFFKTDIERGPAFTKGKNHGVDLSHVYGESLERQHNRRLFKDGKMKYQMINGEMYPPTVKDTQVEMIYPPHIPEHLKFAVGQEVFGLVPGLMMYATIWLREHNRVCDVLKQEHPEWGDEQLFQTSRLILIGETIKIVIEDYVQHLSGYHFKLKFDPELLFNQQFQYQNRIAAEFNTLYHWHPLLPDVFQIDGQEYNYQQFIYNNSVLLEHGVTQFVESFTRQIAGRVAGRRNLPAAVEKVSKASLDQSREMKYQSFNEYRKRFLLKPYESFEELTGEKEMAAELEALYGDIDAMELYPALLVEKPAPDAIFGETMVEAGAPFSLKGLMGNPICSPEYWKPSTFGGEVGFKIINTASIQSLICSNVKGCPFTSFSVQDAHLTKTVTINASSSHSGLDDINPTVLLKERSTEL

[3] = biological target: T3, Prostaglandin G/H synthase 1 (Ovis aries) (UniProt P05979); assay: Inhibition of ovine COX1 at 10 uM
T3 sequence (whole entry): T1 sequence (P05979 whole entry)
Outline: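 Ovine COX-1 enzyme assay in 96-well format following a standard procedure. Compounds were tested at a single concentration of 10^-5 M, in duplicate. Results are expressed as % inhibition.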

Row | IC50 [1] | IC50 [2] | inhibition [3] | Compound
1 | > 10 µM | > 10 µM | 34% | CCSC[C@@H]1C[C@](C)(O)C[C@H](c2ccc([N+](=O)[O-])cc2)O1
2 | > 10 µM | 1 µM | 34% | C[C@]1(O)C[C@@H](CSC#N)O[C@@H](c2ccc(F)cc2)C1
3 | > 10 µM | > 10 µM | 24% | CCSC[C@@H]1C[C@](C)(O)C[C@H](c2ccc(Br)cc2)O1
4 | > 10 µM | > 10 µM | 32% | C[C@]1(O)C[C@@H](CSC#N)O[C@@H](c2ccc(Br)cc2)C1
5 |  |  | 96% | CC(C)Cc1ccc(C(C)C(=O)O)cc1 (configuration not stated)
6 | > 10 µM | > 10 µM | 29% | C[C@]1(O)C[C@@H](CSC#N)O[C@@H](c2ccc([N+](=O)[O-])cc2)C1
7 | > 10 µM | < 1 µM | 42% | CCSC[C@@H]1C[C@](C)(O)C[C@H](c2ccc(F)cc2)O1
8 | > 10 µM | > 10 µM | 34% | CCSC[C@@H]1C[C@](C)(O)C[C@H](c2ccc(Cl)cc2)O1
